≈ marks a conversion by molar mass, not a printed value.
Columns and labels:
[1] = test system: Moraxella catarrhalis; test: Antimicrobial activity against Moraxella catarrhalis; assay type: functional
[2] = Ratio of drug level in epithelial lining fluid to plasma in healthy human at 400 mg, po administered as single dose after 24 hrs
[3] = Ratio of drug level in epithelial lining fluid to plasma in healthy human at […], po administered as single dose after 6 hrs; assay type: ADME, organism-based; parameters: route oral
Procedure, shortened: (§1)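 For each subject, ELF or AM drug level after the single oral 400 mg dose is divided by the plasma level sampled at the BAL time (2-24 h). Ratios are summarized per four-subject group.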

[4] = test system: Homo sapiens; test: Toxicity in healthy human assessed as other cellular fractions in bronchoalveolar fluid at […], po administered as single dose after 10 hrs; assay type: organism-based, Lung; parameters: route oral; details: in vivo
Procedure, shortened: (§2)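 Healthy Japanese male never-smokers, aged 20 to 45 years with normal BMI, got one open-label oral 400 mg suspension dose. Four subjects per time group had one fiber-optic bronchoscopic BAL at the assigned post-dose time. The first aliquot was discarded and the last three were pooled. BAL fluid was held on ice and spun at 400 × g for 5 min at 4°C. Pellet cells were counted by hemocytometer, with a differential count on a stained cytocentrifuge preparation.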

[5] = Ratio of drug level in epithelial lining fluid to plasma in healthy human at […], po administered as single dose after 4 hrs; assay type: ADME, organism-based; parameters: route oral; procedure, shortened: as §1
[6] = test system: Homo sapiens; test: Toxicity in healthy human assessed as eosinophil count in bronchoalveolar fluid at 400 mg, po administered as single dose after 10 hrs; details: in vivo
[7] = Plasma concentration in healthy human at […], po after 4 hrs; assay type: ADME, organism-based; parameters: route oral
Procedure, shortened: (§3)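 Healthy nonsmoking Japanese men, 20-45 y, given one oral 400 mg suspension dose. Blood drawn at 0-72 h, spun at 1,600 × g for 10 min at 4°C, plasma kept at −20°C. Drug measured by validated LC/MS/MS, linear 0.005-5 μg/ml. Values are mean ± SD, n = 28. Cmax, Tmax and t1/2,z are model-independent; AUC0-24 by trapezoidal method.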

[8] = test system: Homo sapiens; test: Toxicity in healthy human assessed as alveolar macrophage count in bronchoalveolar fluid at 400 mg, po administered as single dose after 10 hrs; details: in vivo
[9] = Cmax in alveolar macrophages of healthy human at 400 mg, po administered as single dose
[10] = Tmax in plasma of healthy human at 400 mg, po administered as single dose
[11] = Terminal-phase half-life in epithelial lining fluid of healthy human at 400 mg, po administered as single dose; details: read-out: beta t1/2 (converted)
[12] = test system: Homo sapiens; test: Toxicity in healthy human assessed as neutrophil count in bronchoalveolar fluid at […], po administered as single dose after 2 hrs; assay type: organism-based, Lung; parameters: route oral; details: in vivo; procedure, shortened: as §2
[13] = Ratio of drug level in alveolar macrophages to plasma in healthy human at 400 mg, po administered as single dose after 12 hrs
[14] = Plasma concentration in healthy human at […], po after 12 hrs; assay type: ADME, organism-based; parameters: route oral; procedure, shortened: as §3
[15] = Ratio of drug level in epithelial lining fluid to plasma in healthy human at […] administered as single dose after 2 hrs; assay type: ADME, organism-based; parameters: route oral; details: po; procedure, shortened: as §1
[16] = Ratio of AUC (0 to 24 hrs) in […] healthy epithelial lining fluid to MIC90 for Moraxella catarrhalis; assay type: functional
[17] = test system: Homo sapiens; test: Toxicity in healthy human assessed as lymphocytes count in bronchoalveolar fluid at […], po administered as single dose after 10 hrs; assay type: organism-based, Lung; parameters: route oral; details: in vivo; procedure, shortened: as §2
[18] = Cmax in epithelial lining fluid of healthy human at 400 mg, po administered as single dose
[19] = AUC (0 to 24 hrs) in alveolar macrophages of healthy human at 400 mg, po administered as single dose by linear trapezoidal method

Question: Which MIC90 [1] does the source give for `CC[C@H]1OC(=O)[C@H](C)C(=O)[C@H](C)[C@@H](O[C@@H]2O[C@H](C)C[C@H](N(C)C)[C@H]2O)[C@@]2(C)C[C@@H](C)/C(=N\C(C)=O)[C@H](C)[C@@H](OC/C(=N\OCc3ccc(-n4cccn4)nc3)CO2)[C@]1(C)O` [MODITHROMYCIN] here?
Answer: 0.5 µg/mL (≈ 0.595 µM)

Question: What about the Kp at 24 h [2] of the same molecule?
Answer: 21.3

Question: And the Kp at 6 h [3]?
Answer: 27

Question: What about the Activity [4] of the same molecule?
Answer: 0.5%

Question: What about the Kp at 4 h [5] of the same molecule?
Answer: 24.8

Question: And the Activity [6]?
Answer: 0.1%

Question: And the concentration at 4 h [7]?
Answer: 575 ng/mL

Question: What about the Activity [8] of the same molecule?
Answer: 85.8%

Question: And the Cmax [9]?
Answer: 176000 ng/mL

Question: What about the Tmax [10] of the same molecule?
Answer: 2.27 h

Question: What about the half-life [11] of the same molecule?
Answer: 14.8 h

Question: And the Activity [12]?
Answer: 0%

Question: And the Kp at 12 h [13]?
Answer: 406

Question: And the concentration at 12 h [14]?
Answer: 424 ng/mL

Question: What about the Kp at 2 h [15] of the same molecule?
Answer: 26.3

Question: What about the RatioAUC/MIC [16] of the same molecule?
Answer: 424.8

Question: And the Activity [17]?
Answer: 13.6%

Question: And the Cmax [18]?
Answer: 16800 ng/mL

Question: What about the AUC(0-t) at 24 h [19] of the same molecule?
Answer: 2560 µg·h/mL

Reference: ChEMBL document CHEMBL1240362, “Intrapulmonary pharmacokinetics of S-013420, a novel bicyclolide antibacterial, in healthy Japanese subjects” (Antimicrob Agents Chemother, 2010)
